Assay results: ChEMBL document CHEMBL3603808, “Discovery and structure of a new inhibitor scaffold of the autophagy initiating kinase ULK1” (Bioorg Med Chem, 2015)
pIC50: −log10 of the molar value.

Columns and labels:
[1] = target: Dual specificity mitogen-activated protein kinase kinase 1 (Homo sapiens) (UniProt Q02750); test: Inhibition of MKK1 (unknown origin) at 2 uM by radioactive filter-binding assay
In short: (§1)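 Panel profiling of one compound against 50 kinases, carried out in duplicate at the International Centre for Protein Kinase Profiling. Radioactive filter-binding format.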

[2] = target: Interleukin-1 receptor-associated kinase 4 (Homo sapiens) (UniProt Q9NWZ3); test: Inhibition of IRAK4 (unknown origin) at 2 uM by radioactive filter-binding assay; in short: as §1
[3] = target: T1, 3-phosphoinositide-dependent protein kinase 1 (Homo sapiens, UniProt O15530); test: Inhibition of recombinant PDK1 (unknown origin) using PDK1tide substrate incubated for 7 mins
T1 sequence (O15530 whole entry): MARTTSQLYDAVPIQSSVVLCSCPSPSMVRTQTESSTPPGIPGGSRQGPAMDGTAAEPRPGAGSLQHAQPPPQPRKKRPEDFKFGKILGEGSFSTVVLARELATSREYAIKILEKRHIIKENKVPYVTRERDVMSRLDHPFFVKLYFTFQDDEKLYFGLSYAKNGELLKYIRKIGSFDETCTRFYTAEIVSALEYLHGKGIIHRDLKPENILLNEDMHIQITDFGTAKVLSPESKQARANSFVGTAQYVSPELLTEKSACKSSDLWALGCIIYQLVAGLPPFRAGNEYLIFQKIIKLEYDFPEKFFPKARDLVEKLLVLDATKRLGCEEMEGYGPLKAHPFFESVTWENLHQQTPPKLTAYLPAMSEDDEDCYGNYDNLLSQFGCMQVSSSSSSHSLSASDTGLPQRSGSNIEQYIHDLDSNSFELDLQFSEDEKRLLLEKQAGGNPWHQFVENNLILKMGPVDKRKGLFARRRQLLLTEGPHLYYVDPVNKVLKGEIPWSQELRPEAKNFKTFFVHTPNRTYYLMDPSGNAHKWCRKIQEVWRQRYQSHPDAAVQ
In short: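 Recombinant PDK1 at 5 nM with 50 µM synthetic PDK1tide in 50 mM HEPES pH 7.5, 10 mM MgCl2, 1 mg/ml BSA, 0.02% Triton-X and 50 µM DTT. Stopped after 7 min by spotting onto nitrocellulose, washed three times in 1% phosphoric acid and phosphorimaged. IC50 from curve fitting; duplicate.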

[4] = target: T2, Serine/threonine-protein kinase ULK2 (Homo sapiens, UniProt Q8IYT8); test: Inhibition of SUMO-tagged ULK2 (unknown origin) kinase domain expressed in KRX cells using [32P]-gamma-ATP and myelin basic protein substrate incubated for 7 mins; assay type: single protein
T2 sequence (Q8IYT8 whole entry): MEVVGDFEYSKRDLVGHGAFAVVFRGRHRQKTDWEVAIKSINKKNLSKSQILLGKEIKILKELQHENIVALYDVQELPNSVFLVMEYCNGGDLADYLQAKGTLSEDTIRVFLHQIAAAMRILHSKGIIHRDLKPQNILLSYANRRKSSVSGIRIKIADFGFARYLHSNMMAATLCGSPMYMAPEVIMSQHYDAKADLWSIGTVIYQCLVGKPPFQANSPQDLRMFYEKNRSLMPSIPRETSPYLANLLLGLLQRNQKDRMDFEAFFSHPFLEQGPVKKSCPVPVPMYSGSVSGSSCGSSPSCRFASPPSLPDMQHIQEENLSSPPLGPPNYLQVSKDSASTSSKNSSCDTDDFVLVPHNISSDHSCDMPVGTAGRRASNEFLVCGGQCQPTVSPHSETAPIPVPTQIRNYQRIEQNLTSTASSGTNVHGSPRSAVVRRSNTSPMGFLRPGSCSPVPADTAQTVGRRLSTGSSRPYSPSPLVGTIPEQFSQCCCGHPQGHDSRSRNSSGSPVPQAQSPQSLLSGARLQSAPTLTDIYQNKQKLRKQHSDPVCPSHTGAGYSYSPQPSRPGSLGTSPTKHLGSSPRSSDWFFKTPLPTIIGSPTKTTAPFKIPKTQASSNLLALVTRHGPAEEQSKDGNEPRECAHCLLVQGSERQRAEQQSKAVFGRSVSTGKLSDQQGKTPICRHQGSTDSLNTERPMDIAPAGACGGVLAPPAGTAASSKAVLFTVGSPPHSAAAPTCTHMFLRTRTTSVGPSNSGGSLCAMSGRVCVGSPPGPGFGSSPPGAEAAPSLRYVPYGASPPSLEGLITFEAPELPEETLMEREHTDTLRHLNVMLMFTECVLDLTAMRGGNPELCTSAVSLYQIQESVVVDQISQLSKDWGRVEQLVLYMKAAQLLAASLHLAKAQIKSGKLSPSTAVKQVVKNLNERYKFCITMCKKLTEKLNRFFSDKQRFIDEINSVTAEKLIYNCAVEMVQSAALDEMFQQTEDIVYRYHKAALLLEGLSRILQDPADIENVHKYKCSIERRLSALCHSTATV
In short: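 Enzyme at 5 nM with 50 µM cold ATP, 0.05 µCi/µl 32P-γ-ATP and 20 µM myelin basic protein as substrate. Reactions were spotted onto nitrocellulose, washed three times in 1% phosphoric acid, dried and imaged by phosphorimager. IC50 from curve fitting; duplicate.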

[5] = target: AMP-activated protein kinase, AMPK (Homo sapiens) (UniProt P54646+O43741+P54619+Q9UGJ0+Q9Y478+Q13131+Q9UGI9); test: Inhibition of AMPK (unknown origin) at 2 uM by radioactive filter-binding assay; assay type: protein-complex assay; in short: as §1
[6] = target: Glycogen synthase kinase-3 beta (Homo sapiens) (UniProt P49841); test: Inhibition of GSK3beta (unknown origin) at 250 nM by radioactive filter-binding assay; in short: as §1
Glycogen synthase kinase-3 beta (Homo sapiens), sequence (P49841 whole entry, looked up): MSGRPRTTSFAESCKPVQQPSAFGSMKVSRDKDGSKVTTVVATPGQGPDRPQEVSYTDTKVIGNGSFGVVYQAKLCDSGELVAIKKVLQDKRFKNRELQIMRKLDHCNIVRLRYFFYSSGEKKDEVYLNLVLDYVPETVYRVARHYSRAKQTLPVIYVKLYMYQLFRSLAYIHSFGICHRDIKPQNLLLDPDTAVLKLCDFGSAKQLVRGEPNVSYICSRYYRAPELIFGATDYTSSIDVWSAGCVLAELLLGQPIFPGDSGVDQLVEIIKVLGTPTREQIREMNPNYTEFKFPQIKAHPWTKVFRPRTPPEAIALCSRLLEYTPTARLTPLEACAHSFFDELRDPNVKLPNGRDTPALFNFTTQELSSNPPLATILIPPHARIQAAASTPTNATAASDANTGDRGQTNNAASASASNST

Dual specificity mitogen-activated protein kinase kinase 1 (Homo sapiens), sequence (Q02750 whole entry): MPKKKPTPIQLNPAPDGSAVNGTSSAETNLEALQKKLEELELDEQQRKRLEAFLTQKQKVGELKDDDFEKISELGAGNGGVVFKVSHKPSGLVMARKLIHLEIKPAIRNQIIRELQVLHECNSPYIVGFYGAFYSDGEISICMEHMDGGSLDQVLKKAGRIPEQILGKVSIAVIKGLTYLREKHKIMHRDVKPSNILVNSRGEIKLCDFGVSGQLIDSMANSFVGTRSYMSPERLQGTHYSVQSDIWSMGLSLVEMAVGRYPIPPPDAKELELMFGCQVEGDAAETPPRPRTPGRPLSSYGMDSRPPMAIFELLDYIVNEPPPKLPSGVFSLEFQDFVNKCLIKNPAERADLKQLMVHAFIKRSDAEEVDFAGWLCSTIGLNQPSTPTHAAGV
Interleukin-1 receptor-associated kinase 4 (Homo sapiens), sequence (Q9NWZ3 whole entry): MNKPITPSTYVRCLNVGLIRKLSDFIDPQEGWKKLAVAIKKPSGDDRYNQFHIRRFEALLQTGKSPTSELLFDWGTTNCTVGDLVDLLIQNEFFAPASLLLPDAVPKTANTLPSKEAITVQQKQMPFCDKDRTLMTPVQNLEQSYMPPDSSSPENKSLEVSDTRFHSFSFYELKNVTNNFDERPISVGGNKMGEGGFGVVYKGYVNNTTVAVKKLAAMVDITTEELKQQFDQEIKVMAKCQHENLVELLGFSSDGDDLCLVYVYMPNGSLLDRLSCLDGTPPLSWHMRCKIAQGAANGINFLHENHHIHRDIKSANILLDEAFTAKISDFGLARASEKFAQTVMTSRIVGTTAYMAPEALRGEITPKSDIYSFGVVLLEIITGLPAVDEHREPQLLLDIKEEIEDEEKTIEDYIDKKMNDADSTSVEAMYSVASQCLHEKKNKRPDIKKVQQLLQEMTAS

NCCCNc1nc(Nc2cccc(NC(=O)N3CCCC3)c2)ncc1I
inhibition [1]: > 80%
inhibition [2]: > 80%
pIC50 [3]: 6.15
pIC50 [4]: 6.44
inhibition [5]: > 80%

c1ccc2c(Nc3cc(C4CCC4)[nH]n3)nc(Nc3ccc4[nH]cnc4c3)nc2c1
inhibition [6]: > 80%
pIC50 [3]: 6.38
pIC50 [4]: 7.89
